Screens deposited in PubChem by several laboratories.
IL1B cytotox: cytotoxicity in IL-1B stimulated HUVEC, primary screen, cytotoxicity control for IL-1B NFkB translocation project, imaging, Hoechst nuclear count, IL-1B stimulus. HUVEC cell count loss. cell count reduction, % at 2 µM. AID 845, 2007. 94,000 compounds, 0.41% hits;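 active = cell count reduction more than 3 SD above the screen-wide mean, cut at about 70% in these data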;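 also: normalized per plate to untreated control cells as the no-loss baseline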
Measles CPE: compounds protecting cells from measles virus cytopathic effect, primary screen, measles RdRp inhibitor project, single point, MLSMR library, absorbance; Measles virus-infected cells, CPE protection; protection (pct of control), % at 4 µM; 140,000 compounds, 1.5% hits; AID 841, 2007; in the data active = protection mostly above about 24%, no sharp cut-off; inactive = mostly below about 26%
IL1B NFkB inh: inhibitors of IL-1B driven NFkB p65 nuclear import, primary screen, imaging, HUVEC, IL-1B stimulus, high-content imaging. inhibition, % at 2 µM. HUVEC IL-1B NFkB p65 nuclear translocation imaging. AID 796, 2007. 94,000 compounds, 0.43% hits;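 active = inhibition above about 30% together with a positive call from visual inspection of the well image, limit read from the data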;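 also: nuclear over cytoplasmic p65 intensity ratio measured by imaging; 0% = IL-1B stimulated DMSO wells and 100% = unstimulated DMSO wells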
Rev-RRE block: HIV-1 Rev-RRE binding inhibitors, primary screen, biochemical, FRET, protein-RNA interaction. inhibition, % at 8 µM. AID 704, 2007. P05866. Rev peptide-RRE RNA binding. 97,000 compounds, 0.79% hits;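 active = inhibition above the screen-wide mean plus 3 SD, cut at about 35% in these data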;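 also: 0% = median DMSO wells and 100% = median Neomycin B control wells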
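Test system: Cy5-tagged RRE RNA duplex with fluorescein-tagged Rev peptide; Probe or stimulus: labelled Rev peptide; Schedule: 5 min preincubation and 15 min binding, 25 °C; Signal: FRET fluorescence readout; Evaluation: % inhibition from 671/540 nm acceptor-to-donor ratio, scaled between controls; Control set: DMSO and neomycin B.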
NFkB transloc pot: enhancers of NFkB p65 translocation in HUVEC – imaging, IL-1B stimulus, high-content imaging, primary screen. AID 819, 2007. activation, % at 2 µM. 94,000 compounds, 0.3% hits. HUVEC IL-1B NFkB p65 nuclear translocation imaging;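 active = activation above 40%, about the mean plus 3 SD, also judged a hit on visual image review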;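 also: percent activation is computed from the nuclear over cytoplasmic p65 intensity ratio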
FAK inh: FAK kinase inhibitors, primary screen, biochemical | Focal adhesion kinase 1 (Homo sapiens), Q05397 | biochemical FAK kinase activity assay | inhibition, %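 (tested at 7 µM)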 | 97,000 compounds, 0.84% hits | AID 727, 2007; in the data active = inhibition above about 19%;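 also: 0% = DMSO and 100% = reference compound high control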
* hit, by the source's call. Most compounds without a hit are left out; they make up all but 3.3% or so of the library.

Screening CSCCC(NS(=O)(=O)c1ccccc1F)C(=O)OCc1ccccc1Cl (stereo not given) returned Measles CPE 8.
COc1ccc(C(=O)Nc2ccc(Cl)cc2C(=O)N2CCCC(C)C2)cc1OC (stereo not given) was read as Measles CPE 7.
For Cc1ccc(N2C(=O)C3C(C2=O)C(C(=O)c2ccc(Cl)cc2)N2CCCC32)cc1 (stereo not given) the results were IL1B cytotox -16, Measles CPE 9, IL1B NFkB inh 0, Rev-RRE block 62*, NFkB transloc pot 0 and FAK inh -2.
For Cc1cc2c3c(c1)C1(SCC(=O)N1c1ccc(F)cc1)C(=O)N3C(C)(C)CC2C (stereo not given) the results were IL1B cytotox -12, Measles CPE 23, IL1B NFkB inh 34*, Rev-RRE block 7, NFkB transloc pot -34 and FAK inh 2.
`COc1ccc(OC)c(NC(=O)c2ccc3c(=O)n(CCc4ccccc4)c(=S)[nH]c3c2)c1` gave Measles CPE 5.
`CC1(C)C(c2cccs2)=[N+]([O-])C2(CCCCC/C2=N\NC(N)=O)N1O` (stereo not given) gave IL1B cytotox 12, Measles CPE 30*, IL1B NFkB inh 1, Rev-RRE block 6, NFkB transloc pot -1 and FAK inh -1.
`Fc1ccc(-n2nnnc2-c2cnc(-c3cccs3)nc2C(F)(F)F)cc1` gave Measles CPE 25, Rev-RRE block 16 and FAK inh 7.
COc1cccc(OC)c1C(=O)NN1CCCCC1 was read as IL1B cytotox -30, Measles CPE 35*, IL1B NFkB inh -3, Rev-RRE block 5, NFkB transloc pot 3 and FAK inh -2.
For COC(=O)C1=C(C)N(c2ccc(S(N)(=O)=O)cc2)C(=O)C1 the results were IL1B cytotox -4, Measles CPE 3, IL1B NFkB inh 6, Rev-RRE block -1, NFkB transloc pot -6 and FAK inh -1.
`Cc1ccc2cc3c(N)c(C(=O)N4CC(=O)Nc5ccccc54)sc3nc2c1` gave IL1B cytotox 32, Measles CPE 3, IL1B NFkB inh 3, Rev-RRE block 67*, NFkB transloc pot -3 and FAK inh 11.
`C=CCn1ncc(OC)c(Cl)c1=O` gave IL1B cytotox -30, Measles CPE 89*, IL1B NFkB inh -17, Rev-RRE block 0, NFkB transloc pot 17 and FAK inh 0.
`Cc1cc(C(=O)N/N=C/c2cccc([N+](=O)[O-])c2)c(C)o1` gave IL1B cytotox -25, Measles CPE 33*, IL1B NFkB inh -3, Rev-RRE block -3, NFkB transloc pot 3 and FAK inh 3.
`Oc1ccc(-n2cnnn2)cc1` gave IL1B cytotox 89*, Measles CPE 16, IL1B NFkB inh 2, Rev-RRE block 0, NFkB transloc pot -2 and FAK inh 1.
`CCSC1=N/C(=C\c2ccc(C(=O)O)cc2)C(=O)S1` gave IL1B cytotox 10, Measles CPE 7, IL1B NFkB inh -6, Rev-RRE block 6, NFkB transloc pot 6 and FAK inh 0.
CS(=O)(=O)N(CC(=O)N1CCCC1)Cc1ccc(Cl)cc1 was read as Measles CPE 4.
Screening O=C(Cc1ccc(F)cc1)N/N=C/c1ccncc1 returned Measles CPE 19.
For Cc1ccccc1NC(=O)c1ccc(CSc2ncccn2)cc1 the results were IL1B cytotox -94, Measles CPE 45*, IL1B NFkB inh -2, Rev-RRE block 1, NFkB transloc pot 2 and FAK inh 0.
`O=C(N/N=C/c1coc2ccccc2c1=O)c1cn(-c2ccccc2)nc1-c1ccc(F)cc1` gave Measles CPE 13.
`CCN(CC)S(=O)(=O)c1cccc(C(=O)Nc2ccccc2C(=O)N2CCOCC2)c1` gave Measles CPE 47*.
Cc1ccccc1NC(=O)CN(c1ccc(F)cc1)S(C)(=O)=O was read as IL1B cytotox -26, Measles CPE 4, IL1B NFkB inh -23, Rev-RRE block 1, NFkB transloc pot 23 and FAK inh 2.
Screening CC1Cc2nc(SCC(=O)Nc3ccc(F)cc3F)n(C)c(=O)c2S1 (stereo not given) returned IL1B cytotox -57, Measles CPE 41*, IL1B NFkB inh -9, Rev-RRE block 3, NFkB transloc pot 9 and FAK inh 1.
For COC(=O)c1cc(NCc2ccc3c(c2)OCO3)ccc1N1CCOCC1 the results were IL1B cytotox 8, Measles CPE 23, IL1B NFkB inh 6, Rev-RRE block 2, NFkB transloc pot -6 and FAK inh -1.
`Cc1cccc(C(=O)O/N=C/c2c(N3CCOCC3)n(C)c3ccccc23)c1` gave IL1B cytotox -23, Measles CPE 32*, IL1B NFkB inh 6, Rev-RRE block 1, NFkB transloc pot -6 and FAK inh 0.
Screening CCOC(=O)c1sc(NC(=O)CSc2nc3ccccc3s2)c(C(=O)OCC)c1C returned Measles CPE 40*.
For CCN(CC)S(=O)(=O)c1cccc(C(=O)Oc2cccc(NC(=O)c3cccs3)c2)c1 the results were Measles CPE 4.
Screening Cn1cc(Br)cc2nc(C(F)(F)F)nc1-2 returned IL1B cytotox -22, Measles CPE 1, IL1B NFkB inh -20, Rev-RRE block 4, NFkB transloc pot 20 and FAK inh 1.
Screening COc1cc(C)c(CNc2cccc(C)c2)cc1C returned Measles CPE 9, Rev-RRE block 8 and FAK inh 1.
`C1=CCC(/C=N/n2cnnc2)CC1` (stereo not given) gave Measles CPE 31*.
For CC(C(=O)O)N1C(=O)/C(=C/c2cccn2C)SC1=S (stereo not given) the results were Measles CPE 7.
For N#C/C(=C\c1ccc(N2CCOCC2)c([N+](=O)[O-])c1)c1nc2ccccc2[nH]1 the results were Measles CPE 5.
